Data set [1] can be described thus: melting temperature; fluorescence melt of hairpins on a sequencing array, two-state fit, raised by 9.35 °C to match UV melts. The conditions noted are these: sodium 0.088 M. The method, boiled down:
(§1)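 In 50 mM Na-HEPES pH 8.0 containing 25 mM NaCl, hairpins from the library on a sequenced MiSeq flow cell were imaged for Cy3 fluorescence at 2.5 °C steps up to 60 °C, with Cy3 and quencher oligos annealed. After normalisation to pre-quench Cy3 and to control constructs, two-state fits with bootstrapping gave melting temperature and folding enthalpy. Four replicates were combined by inverse-variance weighting, and fitted temperatures were shifted up by 9.35 °C to match UV melts.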

Data set [2] is described as follows: folding enthalpy; higher = less favourable; fluorescence melt of hairpins on a sequencing array, two-state fit. The conditions noted are these: sodium 0.088 M. Put shortly: as §1

Turning to GAGTCCCGAAAGGGCCTC (((.(((....))).))), the Tm in data set [1] was 52.4 °C. Moreover, in data set [2], the folding enthalpy was -26.6 kcal/mol.
As to GAGTCCCGAAAGGGCTC (((.(((....)))))), in data set [1], the Tm came out at 59.5 °C. The folding enthalpy in data set [2] was -25.5 kcal/mol.
Taken in the same sequence, the figures for GAGTCCGAAAGGAATCTC ((((((....)))..))) were 50.2 °C and -18.8 kcal/mol.
GAGTCCGAAAGGACCCTC ((((((....)))..))): in data set [1], the Tm was 43.5 °C. Moreover, in data set [2], the folding enthalpy was -10.3 kcal/mol.
Taken in the same sequence, the figures for GAGTCCGAAAGGAGGCTC ((((((....)))..))) were 47.4 °C and -20.7 kcal/mol.
As to GAGTCCGAAAGGATGCTC ((((((....)))..))), the Tm in data set [1] was 40.5 °C. Further, in data set [2], the folding enthalpy is -16.9 kcal/mol.
Consider GAGTCCGAAAGGATTCTC ((((((....)))..))), for which the Tm in data set [1] was found to be 50.6 °C. In addition, in data set [2], the folding enthalpy was -24.4 kcal/mol.
Taken in the same sequence, the figures for GAGTCGCGAAAGCGCCTC (((.(((....))).))) were 54.8 °C and -23.7 kcal/mol.
For GAGTCGCGAAAGCGTCTC (((.(((....))).))), in data set [1], the Tm turned out to be 54.7 °C. Also, the folding enthalpy in data set [2] is -22.3 kcal/mol.
As for GAGTCGGCGAAAGCCCTC (((..(((....)))))), in data set [1], the Tm came out at 25.6 °C. The folding enthalpy in data set [2] was -9.6 kcal/mol.
On to GAGTCTCCGAAAGGACTC (((..(((....)))))), for which the Tm in data set [1] worked out at 39 °C. Further, in data set [2], the folding enthalpy is -21.8 kcal/mol.
Taken in the same sequence, the figures for GAGTGAACGAAAGTTCTC (((..(((....)))))) were 29.9 °C and -11.3 kcal/mol.
The corresponding values for GAGTGACGAAAGTCCTC (((.(((....)))))) are 47.9 °C and -19.5 kcal/mol.
Taken in the same sequence, the figures for GAGTGAGGAAACTTACTC ((((.((....)).)))) were 38.1 °C and -28 kcal/mol.
Regarding GAGTGCGAAAGCAACCTC ((((((....)))..))), in data set [1], the Tm came to 37.7 °C. Moreover, the folding enthalpy in data set [2] is -13.5 kcal/mol.
Regarding GAGTGCGAAAGCAAGCTC ((((((....)))..))), the Tm in data set [1] came to 43.6 °C. Besides, the folding enthalpy in data set [2] is -14.2 kcal/mol.
The corresponding values for GAGTGCGAAAGCAGTCTC ((((((....)))..))) are 58.1 °C and -23.7 kcal/mol.
Taken in the same sequence, the figures for GAGTGCGAAAGCATCTC ((((((....))).))) were 52.1 °C and -21 kcal/mol.
The corresponding values for GAGTGCGGAAACACACCC (.(((.(....).))).) are 28.1 °C and -15.5 kcal/mol.
Take GAGTGCGGAAACGCGTTC ((..(((....)))..)): in data set [1], the Tm amounted to 34.3 °C. For the same sequence, the folding enthalpy in data set [2] was -13 kcal/mol.
Taken in the same sequence, the figures for GAGTGCGGAAACGTGCTC (((..((....))..))) were 49.5 °C and -38 kcal/mol.
Turning to GAGTGGGGAAACCCACTC (((((((....))))))), the Tm in data set [1] worked out at 67.7 °C. Moreover, the folding enthalpy in data set [2] is -29.8 kcal/mol.
The corresponding values for GAGTGGGGAAACCTGCTC (((..((....))..))) are 39.8 °C and -26.6 kcal/mol.
The corresponding values for GAGTGTCCGAAAGGACTC (((..(((....)))))) are 31.9 °C and -8.71 kcal/mol.
The corresponding values for GAGTGTGGAAACACATTC ((.((((....)))).)) are 42.5 °C and -17.6 kcal/mol.
GAGTTACGAAAGTACCTC (((.(((....))).))): the Tm in data set [1] turned out to be 40.3 °C. Moreover, the folding enthalpy in data set [2] is -24.6 kcal/mol.
Taken in the same sequence, the figures for GAGTTCCGAAAGGAGCTC (((.(((....))).))) were 57.1 °C and -37 kcal/mol.
Taken in the same sequence, the figures for GAGTTCCGAAAGGATCTC (((.(((....))).))) were 47.3 °C and -29.3 kcal/mol.
GAGTTCGGAAACGAACTC (((((((....))))))): the Tm in data set [1] came to 67.3 °C. The folding enthalpy in data set [2] was -39.4 kcal/mol.
Taken in the same sequence, the figures for GAGTTCGGAAACGAATTC ((.((((....)))).)) were 44 °C and -30.8 kcal/mol.
The corresponding values for GAGTTCGGAAACGAGCTC (((.(((....))).))) are 51.7 °C and -31.3 kcal/mol.
Taken in the same sequence, the figures for GAGTTCGGAAACGGATTC ((.(.((....)).).)) were 27.3 °C and -17.4 kcal/mol.
Turning to GAGTTGCGAAAGCATCTC (((.(((....))).))), the Tm in data set [1] is 50.1 °C. The folding enthalpy in data set [2] was -28.6 kcal/mol.
Turning to GAGTTGGGAAACCGACTC ((((.((....)).)))), the Tm in data set [1] amounted to 51.5 °C. In data set [2], the folding enthalpy was -40.2 kcal/mol.
As for GAGTTTGAAAAAACTC ((((((....)))))), the Tm in data set [1] is 50.8 °C. The folding enthalpy in data set [2] is -32.2 kcal/mol.
Taken in the same sequence, the figures for GAGTTTGGAAACAAACCC (.(((((....))))).) were 37.3 °C and -18.5 kcal/mol.
With GAGTTTGGAAACAAACTC (((((((....))))))), the Tm in data set [1] came out at 58.3 °C. Moreover, the folding enthalpy in data set [2] is -43.1 kcal/mol.

These data come from the array DNA melting data of Ke et al. (doi:10.1101/2024.01.08.574731).
